Test results published in ChEMBL document CHEMBL3352666, “Human Toll-like receptor 8-selective agonistic activities in 1-alkyl-1H-benzimidazol-2-amines” (J Med Chem, 2014).
Calls of active or inactive are those of the source. The calls are words filed in the database; no cut-off is given here.

Tests used:
Type in all cases: cell-based
[1] = molecular target: Toll-like receptor 2 (Homo sapiens) (UniProt O60603); assay: Agonist activity at human TLR2 stably expressed in HEK293 cells co-expressing secreted alkaline phosphatase assessed as NF-kappaB induction by liquid handler-assisted reporter gene assay
Toll-like receptor 2 (Homo sapiens), sequence (O60603 whole entry): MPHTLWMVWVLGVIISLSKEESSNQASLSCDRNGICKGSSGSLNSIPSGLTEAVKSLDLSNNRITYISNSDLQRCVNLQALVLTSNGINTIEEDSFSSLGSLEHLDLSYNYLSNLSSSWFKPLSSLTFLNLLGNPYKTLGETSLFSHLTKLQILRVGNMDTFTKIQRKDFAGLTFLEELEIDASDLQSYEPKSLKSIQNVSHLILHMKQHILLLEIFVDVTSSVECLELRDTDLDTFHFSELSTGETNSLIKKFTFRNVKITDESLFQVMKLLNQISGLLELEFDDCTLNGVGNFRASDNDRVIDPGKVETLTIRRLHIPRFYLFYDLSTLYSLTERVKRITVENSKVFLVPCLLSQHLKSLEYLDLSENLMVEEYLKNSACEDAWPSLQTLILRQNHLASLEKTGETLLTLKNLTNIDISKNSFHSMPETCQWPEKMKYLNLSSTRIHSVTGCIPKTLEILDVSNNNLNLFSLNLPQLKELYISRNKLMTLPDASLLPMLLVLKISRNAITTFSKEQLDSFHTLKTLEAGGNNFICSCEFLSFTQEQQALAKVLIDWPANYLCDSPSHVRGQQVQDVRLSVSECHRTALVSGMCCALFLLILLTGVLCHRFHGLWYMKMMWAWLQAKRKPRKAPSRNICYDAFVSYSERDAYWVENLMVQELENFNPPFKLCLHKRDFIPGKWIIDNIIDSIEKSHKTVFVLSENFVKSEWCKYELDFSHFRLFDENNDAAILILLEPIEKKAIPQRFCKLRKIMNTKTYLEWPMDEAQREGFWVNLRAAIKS
Method in brief: (§1)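 HEK293 reporter cells stably co-transfected with the respective human TLR or NOD receptor plus NF-κB/AP-1-driven secreted alkaline phosphatase, kept in selection medium. About 10^5 cells/ml were incubated with graded concentrations of test compound in 384-well format. Supernatant sAP was read colorimetrically at 620 nm with an alkaline phosphatase-specific chromogen in detection medium.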

[2] = molecular target: Toll-like receptor 3 (Homo sapiens) (UniProt O15455); assay: Agonist activity at human TLR3 stably expressed in HEK293 cells co-expressing secreted alkaline phosphatase assessed as NF-kappaB induction by liquid handler-assisted reporter gene assay; method in brief: as §1
Toll-like receptor 3 (Homo sapiens), sequence (O15455 whole entry): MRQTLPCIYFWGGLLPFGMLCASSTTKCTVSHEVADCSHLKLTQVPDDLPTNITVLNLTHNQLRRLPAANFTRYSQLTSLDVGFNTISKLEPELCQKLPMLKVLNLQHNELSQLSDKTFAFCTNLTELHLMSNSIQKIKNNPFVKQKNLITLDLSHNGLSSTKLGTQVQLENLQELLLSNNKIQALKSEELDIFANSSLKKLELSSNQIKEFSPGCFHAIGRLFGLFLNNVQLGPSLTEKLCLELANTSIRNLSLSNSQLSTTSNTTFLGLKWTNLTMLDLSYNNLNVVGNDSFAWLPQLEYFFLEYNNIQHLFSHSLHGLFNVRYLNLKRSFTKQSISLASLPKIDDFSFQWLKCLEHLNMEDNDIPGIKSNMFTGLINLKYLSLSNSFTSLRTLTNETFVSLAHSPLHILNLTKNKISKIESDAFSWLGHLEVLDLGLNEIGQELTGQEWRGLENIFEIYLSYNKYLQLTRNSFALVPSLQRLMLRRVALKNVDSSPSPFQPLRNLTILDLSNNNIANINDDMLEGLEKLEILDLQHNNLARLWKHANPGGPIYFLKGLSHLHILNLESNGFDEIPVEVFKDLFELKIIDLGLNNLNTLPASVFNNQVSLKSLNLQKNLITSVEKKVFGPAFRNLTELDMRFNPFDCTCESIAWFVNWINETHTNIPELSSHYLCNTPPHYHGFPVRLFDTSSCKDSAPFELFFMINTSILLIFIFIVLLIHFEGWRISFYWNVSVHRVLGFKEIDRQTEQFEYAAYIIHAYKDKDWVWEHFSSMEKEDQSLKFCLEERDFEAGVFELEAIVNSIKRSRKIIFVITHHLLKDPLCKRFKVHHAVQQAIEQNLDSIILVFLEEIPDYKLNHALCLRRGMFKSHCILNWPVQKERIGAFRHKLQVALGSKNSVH

[3] = molecular target: Toll-like receptor 4 (Homo sapiens) (UniProt O00206); assay: Agonist activity at human TLR4 stably expressed in HEK293 cells co-expressing secreted alkaline phosphatase assessed as NF-kappaB induction by liquid handler-assisted reporter gene assay; method in brief: as §1
Toll-like receptor 4 (Homo sapiens), sequence (O00206 whole entry): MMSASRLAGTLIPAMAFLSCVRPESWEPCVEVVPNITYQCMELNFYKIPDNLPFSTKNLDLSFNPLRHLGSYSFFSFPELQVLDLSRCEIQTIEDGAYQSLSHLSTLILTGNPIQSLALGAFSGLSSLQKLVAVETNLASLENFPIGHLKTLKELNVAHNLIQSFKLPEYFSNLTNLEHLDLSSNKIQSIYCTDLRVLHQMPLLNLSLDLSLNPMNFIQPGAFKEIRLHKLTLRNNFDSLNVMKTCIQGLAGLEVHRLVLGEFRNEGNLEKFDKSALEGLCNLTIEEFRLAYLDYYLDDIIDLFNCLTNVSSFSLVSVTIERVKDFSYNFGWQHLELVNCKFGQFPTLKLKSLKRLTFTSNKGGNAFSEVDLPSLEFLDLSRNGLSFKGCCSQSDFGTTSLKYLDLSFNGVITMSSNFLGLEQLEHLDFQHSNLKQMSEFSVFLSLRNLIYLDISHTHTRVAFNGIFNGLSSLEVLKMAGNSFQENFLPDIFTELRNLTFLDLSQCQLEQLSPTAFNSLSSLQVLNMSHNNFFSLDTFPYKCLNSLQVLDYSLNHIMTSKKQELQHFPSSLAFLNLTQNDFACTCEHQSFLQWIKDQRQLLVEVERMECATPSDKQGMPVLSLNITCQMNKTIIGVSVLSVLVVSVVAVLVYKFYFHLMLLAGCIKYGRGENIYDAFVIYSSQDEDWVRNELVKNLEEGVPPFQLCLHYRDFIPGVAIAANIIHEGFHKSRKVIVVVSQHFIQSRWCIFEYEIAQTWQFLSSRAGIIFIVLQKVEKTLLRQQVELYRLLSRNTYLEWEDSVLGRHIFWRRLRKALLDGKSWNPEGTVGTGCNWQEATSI

[4] = molecular target: Toll-like receptor 5 (Homo sapiens) (UniProt O60602); assay: Agonist activity at human TLR5 stably expressed in HEK293 cells co-expressing secreted alkaline phosphatase assessed as NF-kappaB induction by liquid handler-assisted reporter gene assay; method in brief: as §1
Toll-like receptor 5 (Homo sapiens), sequence (O60602 whole entry): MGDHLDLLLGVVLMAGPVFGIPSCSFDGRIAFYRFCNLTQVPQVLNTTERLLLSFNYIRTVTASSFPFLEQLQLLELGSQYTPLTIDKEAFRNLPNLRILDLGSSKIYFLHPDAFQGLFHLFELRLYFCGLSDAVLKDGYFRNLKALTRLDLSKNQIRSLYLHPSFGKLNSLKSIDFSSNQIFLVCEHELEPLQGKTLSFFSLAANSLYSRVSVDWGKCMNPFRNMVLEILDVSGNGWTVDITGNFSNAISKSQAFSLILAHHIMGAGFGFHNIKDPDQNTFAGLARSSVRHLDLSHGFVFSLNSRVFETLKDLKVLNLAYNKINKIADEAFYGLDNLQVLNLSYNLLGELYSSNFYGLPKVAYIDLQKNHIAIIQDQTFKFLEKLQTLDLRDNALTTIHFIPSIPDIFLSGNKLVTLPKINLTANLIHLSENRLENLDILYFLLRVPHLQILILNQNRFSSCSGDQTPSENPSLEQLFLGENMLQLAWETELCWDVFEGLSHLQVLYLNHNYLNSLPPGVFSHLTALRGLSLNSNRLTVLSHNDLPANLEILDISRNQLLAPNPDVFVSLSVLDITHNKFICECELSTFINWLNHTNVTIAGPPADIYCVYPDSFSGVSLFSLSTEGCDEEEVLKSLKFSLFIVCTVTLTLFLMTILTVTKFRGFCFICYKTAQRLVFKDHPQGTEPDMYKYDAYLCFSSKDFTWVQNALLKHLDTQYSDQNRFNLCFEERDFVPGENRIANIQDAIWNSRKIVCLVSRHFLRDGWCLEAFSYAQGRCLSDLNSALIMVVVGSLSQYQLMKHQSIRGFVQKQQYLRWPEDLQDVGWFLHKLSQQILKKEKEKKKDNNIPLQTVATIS

[5] = molecular target: T1, Toll-like receptor 7 (Homo sapiens) (UniProt Q9NYK1); assay: Agonist activity at human TLR7 stably expressed in HEK293 cells co-expressing secreted alkaline phosphatase assessed as NF-kappaB induction by liquid handler-assisted reporter gene assay; method in brief: as §1
T1 sequence (whole entry): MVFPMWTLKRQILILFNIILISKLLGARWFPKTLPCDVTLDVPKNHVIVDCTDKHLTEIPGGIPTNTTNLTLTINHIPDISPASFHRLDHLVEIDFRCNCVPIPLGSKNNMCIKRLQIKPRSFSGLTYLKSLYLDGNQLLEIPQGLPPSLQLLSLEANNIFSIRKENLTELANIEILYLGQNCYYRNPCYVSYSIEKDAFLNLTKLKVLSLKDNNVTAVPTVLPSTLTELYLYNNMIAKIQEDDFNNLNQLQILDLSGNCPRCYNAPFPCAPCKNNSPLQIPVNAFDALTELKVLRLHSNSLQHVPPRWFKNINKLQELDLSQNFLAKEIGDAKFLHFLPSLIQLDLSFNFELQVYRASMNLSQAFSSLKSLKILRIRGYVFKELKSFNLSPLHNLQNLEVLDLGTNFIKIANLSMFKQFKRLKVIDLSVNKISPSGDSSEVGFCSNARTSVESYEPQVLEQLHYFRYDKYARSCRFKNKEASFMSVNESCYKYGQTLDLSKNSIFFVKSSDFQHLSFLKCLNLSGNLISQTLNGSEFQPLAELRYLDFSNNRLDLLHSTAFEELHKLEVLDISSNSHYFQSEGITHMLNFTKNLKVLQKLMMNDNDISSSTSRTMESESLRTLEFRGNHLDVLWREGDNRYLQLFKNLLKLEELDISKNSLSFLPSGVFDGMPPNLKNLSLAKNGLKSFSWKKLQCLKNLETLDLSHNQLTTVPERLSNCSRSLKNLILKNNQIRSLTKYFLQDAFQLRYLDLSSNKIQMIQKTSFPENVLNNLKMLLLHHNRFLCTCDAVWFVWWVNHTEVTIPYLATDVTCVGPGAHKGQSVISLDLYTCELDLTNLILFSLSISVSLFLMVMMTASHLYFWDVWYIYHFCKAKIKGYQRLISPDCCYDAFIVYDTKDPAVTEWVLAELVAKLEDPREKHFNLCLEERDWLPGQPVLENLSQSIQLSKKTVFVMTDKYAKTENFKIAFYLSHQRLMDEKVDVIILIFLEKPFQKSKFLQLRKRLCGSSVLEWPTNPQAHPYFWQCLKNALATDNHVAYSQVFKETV

[6] = molecular target: T2, Toll-like receptor 9 (Homo sapiens) (UniProt Q9NR96); assay: Agonist activity at human TLR9 stably expressed in HEK293 cells co-expressing secreted alkaline phosphatase assessed as NF-kappaB induction by liquid handler-assisted reporter gene assay; method in brief: as §1
T2 sequence (whole entry): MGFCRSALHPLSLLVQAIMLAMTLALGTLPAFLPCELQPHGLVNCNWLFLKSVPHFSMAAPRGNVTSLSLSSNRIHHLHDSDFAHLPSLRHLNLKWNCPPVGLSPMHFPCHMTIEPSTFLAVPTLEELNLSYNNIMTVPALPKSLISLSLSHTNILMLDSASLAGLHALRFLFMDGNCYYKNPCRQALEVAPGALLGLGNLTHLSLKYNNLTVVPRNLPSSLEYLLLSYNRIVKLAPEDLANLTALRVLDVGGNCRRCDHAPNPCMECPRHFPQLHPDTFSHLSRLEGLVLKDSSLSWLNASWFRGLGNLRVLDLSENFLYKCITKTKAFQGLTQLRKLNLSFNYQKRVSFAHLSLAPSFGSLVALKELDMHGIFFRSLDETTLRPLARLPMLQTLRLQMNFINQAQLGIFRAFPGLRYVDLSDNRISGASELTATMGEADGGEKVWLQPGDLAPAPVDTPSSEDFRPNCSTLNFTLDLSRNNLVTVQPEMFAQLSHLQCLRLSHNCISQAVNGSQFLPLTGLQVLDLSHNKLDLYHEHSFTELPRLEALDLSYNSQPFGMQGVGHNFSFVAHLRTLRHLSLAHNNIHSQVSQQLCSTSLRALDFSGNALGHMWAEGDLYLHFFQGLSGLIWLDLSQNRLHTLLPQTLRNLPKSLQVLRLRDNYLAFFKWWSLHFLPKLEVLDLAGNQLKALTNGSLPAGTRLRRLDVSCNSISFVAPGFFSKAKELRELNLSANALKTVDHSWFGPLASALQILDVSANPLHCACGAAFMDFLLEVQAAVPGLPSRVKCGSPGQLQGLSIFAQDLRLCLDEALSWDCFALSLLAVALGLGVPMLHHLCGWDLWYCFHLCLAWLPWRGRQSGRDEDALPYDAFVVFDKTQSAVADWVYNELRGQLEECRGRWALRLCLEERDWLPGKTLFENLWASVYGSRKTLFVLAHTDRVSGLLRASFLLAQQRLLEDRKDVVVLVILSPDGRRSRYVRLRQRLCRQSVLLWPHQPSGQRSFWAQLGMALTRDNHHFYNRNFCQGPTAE

[7] = molecular target: T3, Nucleotide-binding oligomerization domain-containing protein 1 (Homo sapiens) (UniProt Q9Y239); assay: Agonist activity at human NOD1 stably expressed in HEK293 cells co-expressing secreted alkaline phosphatase assessed as NF-kappaB induction by liquid handler-assisted reporter gene assay; method in brief: as §1
T3 sequence (whole entry): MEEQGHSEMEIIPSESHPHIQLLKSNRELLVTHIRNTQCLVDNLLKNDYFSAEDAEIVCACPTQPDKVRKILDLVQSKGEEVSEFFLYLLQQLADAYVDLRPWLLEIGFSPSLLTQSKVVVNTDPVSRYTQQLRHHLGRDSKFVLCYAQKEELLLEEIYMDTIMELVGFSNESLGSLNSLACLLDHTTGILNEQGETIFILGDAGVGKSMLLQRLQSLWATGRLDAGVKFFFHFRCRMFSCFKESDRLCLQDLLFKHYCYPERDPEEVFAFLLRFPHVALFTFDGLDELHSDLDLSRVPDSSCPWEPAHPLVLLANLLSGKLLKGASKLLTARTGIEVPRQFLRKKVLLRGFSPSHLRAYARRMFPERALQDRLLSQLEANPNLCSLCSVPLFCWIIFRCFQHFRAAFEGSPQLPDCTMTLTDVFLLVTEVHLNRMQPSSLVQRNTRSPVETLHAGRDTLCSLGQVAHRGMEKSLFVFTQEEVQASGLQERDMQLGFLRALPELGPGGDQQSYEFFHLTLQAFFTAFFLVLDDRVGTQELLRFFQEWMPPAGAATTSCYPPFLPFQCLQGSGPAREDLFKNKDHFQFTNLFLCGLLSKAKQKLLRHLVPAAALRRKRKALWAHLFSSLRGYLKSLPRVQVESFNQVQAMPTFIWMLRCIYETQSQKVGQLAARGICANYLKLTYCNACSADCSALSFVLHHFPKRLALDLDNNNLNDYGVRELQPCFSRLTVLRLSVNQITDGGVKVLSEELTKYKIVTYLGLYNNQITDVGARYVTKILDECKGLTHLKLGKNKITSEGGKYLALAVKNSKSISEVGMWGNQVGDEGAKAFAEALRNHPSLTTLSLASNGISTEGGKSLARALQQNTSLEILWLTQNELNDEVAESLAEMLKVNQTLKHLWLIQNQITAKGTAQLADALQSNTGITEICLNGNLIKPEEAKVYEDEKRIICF

[8] = molecular target: Nucleotide-binding oligomerization domain-containing protein 2 (Homo sapiens, UniProt Q9HC29); assay: Agonist activity at human NOD2 stably expressed in HEK293 cells co-expressing secreted alkaline phosphatase assessed as NF-kappaB induction by liquid handler-assisted reporter gene assay; method in brief: as §1
Nucleotide-binding oligomerization domain-containing protein 2, sequence (Q9HC29 whole entry, the tested form may be a part): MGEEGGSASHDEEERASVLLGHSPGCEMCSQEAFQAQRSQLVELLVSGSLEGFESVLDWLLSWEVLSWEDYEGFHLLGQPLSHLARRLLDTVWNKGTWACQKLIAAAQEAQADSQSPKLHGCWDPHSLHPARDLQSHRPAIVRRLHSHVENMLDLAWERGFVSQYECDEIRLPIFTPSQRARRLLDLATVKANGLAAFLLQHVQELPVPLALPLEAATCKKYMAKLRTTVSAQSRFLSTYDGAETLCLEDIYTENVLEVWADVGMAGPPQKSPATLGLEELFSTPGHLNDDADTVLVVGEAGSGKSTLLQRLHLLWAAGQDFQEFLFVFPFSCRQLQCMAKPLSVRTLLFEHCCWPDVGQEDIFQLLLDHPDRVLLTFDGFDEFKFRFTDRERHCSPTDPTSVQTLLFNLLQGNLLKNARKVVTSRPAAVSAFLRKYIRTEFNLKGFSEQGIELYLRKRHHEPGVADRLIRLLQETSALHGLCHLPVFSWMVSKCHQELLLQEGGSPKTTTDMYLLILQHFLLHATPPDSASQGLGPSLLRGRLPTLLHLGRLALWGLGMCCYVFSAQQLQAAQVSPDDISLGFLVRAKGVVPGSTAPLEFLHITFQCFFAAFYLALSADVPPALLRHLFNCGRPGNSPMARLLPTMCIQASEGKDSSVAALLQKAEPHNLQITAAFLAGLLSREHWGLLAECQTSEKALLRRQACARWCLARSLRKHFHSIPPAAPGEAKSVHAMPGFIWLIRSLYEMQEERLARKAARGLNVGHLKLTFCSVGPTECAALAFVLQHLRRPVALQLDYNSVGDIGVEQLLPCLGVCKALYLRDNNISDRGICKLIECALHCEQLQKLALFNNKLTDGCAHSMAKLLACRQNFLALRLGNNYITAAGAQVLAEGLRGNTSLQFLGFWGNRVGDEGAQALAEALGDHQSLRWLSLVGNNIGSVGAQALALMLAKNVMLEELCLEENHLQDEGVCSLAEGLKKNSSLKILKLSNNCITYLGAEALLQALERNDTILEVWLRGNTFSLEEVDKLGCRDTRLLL

Activity [1]	Activity [2]	Activity [3]	Activity [4]	Activity [5]	Activity [6]	Activity [7]	Activity [8]	Compound
inactive	inactive	inactive	inactive	inactive	inactive	inactive	inactive	CCCCCn1c(N)nc2cc(C)ccc21
inactive	inactive	inactive	inactive	inactive	inactive	inactive	inactive	CCCCCCn1c(N)nc2ccccc21
inactive	inactive	inactive	inactive	inactive	inactive	inactive	inactive	CCCCCn1c(N)nc2c(OC)cccc21
inactive	inactive	inactive	inactive	inactive	inactive	inactive	inactive	CCCCCn1c(N)nc2c(O)cccc21
inactive	inactive	inactive	inactive	inactive	inactive	inactive	inactive	CCCCCn1c(N)nc2ccccc21
inactive	inactive	inactive	inactive	inactive	inactive	inactive	inactive	CCCCCn1c(N)nc2c(CC)cccc21
inactive	inactive	inactive	inactive	inactive	inactive	inactive	inactive	CCCCCn1c(N)nc2cccc(C)c21
inactive	inactive	inactive	inactive	inactive	inactive	inactive	inactive	CCCCCn1c(N)nc2ccc(C)cc21
inactive	inactive	inactive	inactive	inactive	inactive	inactive	inactive	CCCCCn1c(N)nc2c3ccccc3ccc21
inactive	inactive	inactive	inactive	inactive	inactive	inactive	inactive	CCCCn1c(N)nc2ccccc21
inactive	inactive	inactive	inactive	inactive	inactive	inactive	inactive	CCCCCn1c(N)nc2c(N)cccc21
inactive	inactive	inactive	inactive	inactive	inactive	inactive	inactive	CCCCCn1c(N)nc2c(N(C)C)cccc21
